Measured values of several laboratories.
Protocols differ between the studies behind these lines.
Target: Tyrosine-protein kinase Blk (BLK, Homo sapiens, UniProt P51451)

| Structure (SMILES) | read-out | method | tested at | remaining binding [%] |
| --- | --- | --- | --- | --- |
| Nc1cnc(N2CCc3cc(S(=O)(=O)Nc4c(F)cc(Cl)cc4F)cc(N4CCCC4=O)c32)nc1 | cell-free assay | competition with immobilised ligand | 1 µM | 100 |
| COc1ncc2cc3ccccc3nc2c1C#N | cell-free assay | competition with immobilised ligand | 5 µM | 87 |
| c1cnn2ncc(-c3ccnc(N4CCC45COC5)n3)c2c1 | binding |  | 1 µM | 100 |
| O=C(NCCCN1CCOCC1)c1ccc(Nc2nccc(-c3cc4ccccc4s3)n2)cc1 | binding | competition with immobilised ligand | 1 µM | 100 |
| COc1ccc2c(O[C@@H]3C[C@H]4C(=O)N[C@]5(C(=O)O)CC5/C=C\CCCCC[C@H](NC(=O)OC5CCCC5)C(=O)N4C3)cc(-c3csc(NC(=O)C(C)C)n3)nc2c1C (stereo partly shown) | cell-free assay | competition with immobilised ligand | 1 µM | 97 |
| O=C(c1ccc(Nc2nccc(-c3cc4ccccc4s3)n2)cc1)N1CCC(N2CCCC2)CC1 | binding | competition with immobilised ligand | 1 µM | 100 |
| C=CC(=O)N1CCC(C(=O)NCC(=O)N2CCN(c3nc(-c4cnc(N)nc4C(F)F)nc(N4CCOCC4)n3)CC2)CC1 | binding | competition with immobilised ligand | 1 µM | 100 |
| CN(c1nccc(-c2cnn3ncccc23)n1)C1CC1 | binding |  | 1 µM | 100 |
| O=C(c1ccc(Nc2ncc(Cl)c(-c3ccc(Cl)s3)n2)cc1)N1CCC(N2CCCC2)CC1 | binding | competition with immobilised ligand | 1 µM | 100 |
| CO[C@@H](C)c1c(Nc2ccc([C@H](N(C)C(=O)C3CCS(=O)(=O)CC3)C(F)(F)F)cc2)cnc2cc(Cl)nn12 | cell-free assay | competition with immobilised ligand | 1 µM | 87 |
| O=C(NCC1CCOCC1)c1n[nH]cc1NC(=O)c1c(F)cccc1F | binding | competition with immobilised ligand | 1 µM | 100 |
| Cc1nc(C2CCN(C(=O)c3ccc(OC(F)(F)F)cc3N)CC2)c2ncc(N3CCN(C)CC3)cc2n1 | cell-free assay | competition with immobilised ligand | 1 µM | 97 |
| CN(C)c1nccc(-c2cnn3ncccc23)n1 | binding |  | 1 µM | 100 |
| CNC(=O)[C@@H]1CC[C@@H](n2c(-c3ccc4cnccc4c3)nc3ccc(C(=O)NCc4cccc(C(N)=O)c4)cc32)C1 | binding | competition with immobilised ligand | 1 µM | 91 |
| CN(CCCC(F)(F)F)c1nccc(-c2cnn3ncccc23)n1 | binding |  | 1 µM | 91 |
| CN([C@@H]1CCc2c(CC(=O)O)c3cc(S(C)(=O)=O)ccc3n2C1)S(=O)(=O)c1ccc(F)cc1 | cell-free assay | competition with immobilised ligand | 1 µM | 99 |
| Cc1cnn2ncc(-c3ccnc(N(C)C)n3)c2c1 | binding |  | 1 µM | 28 |
| Cc1c(C(=O)O)cc(-c2ccc(C3CCNCC3)cc2)c2ccc(-c3ccc(C(F)(F)F)cc3)cc12 | cell-free assay | competition with immobilised ligand | 1 µM | 100 |
| C[C@H]1CCN(c2nccc(-c3cnn4ncccc34)n2)C1 | binding |  | 1 µM | 100 |
| C[C@@H](c1ccc(-n2cnc3c(N)ncnc32)cc1)N1CCc2nn(C)c(Cc3ccccc3)c2C1=O | binding | competition with immobilised ligand | 0.1 µM | 89 |
| N[C@@H]1CCN(c2nccc(-c3cnn4ncccc34)n2)C1 | binding |  | 1 µM | 97 |
| Nc1ncc2c(n1)-c1c([nH]c3ccc(C#CC4CC4)cc13)CCCC2 | binding | competition with immobilised ligand | 1 µM | 100 |
